Assay results published in ChEMBL document CHEMBL4811218, “Discovery and optimization of withangulatin A derivatives as novel glutaminase 1 inhibitors for the treatment of triple-negative breast cancer” (Eur J Med Chem, 2021).
Calls of active or inactive are those of the source. No cut-off for these calls is given here.

Columns and labels:
MDA-MB-231 [1] = experiment: Induction of apoptosis in human MDA-MB-231 cells assessed as viable cells at 640 nM incubated for 12 hrs by annexin V-FITC/PI based flow cytometric analysis (reference value: 98.1%); assay type: functional; conditions: read-out: Activity
How it was run: (§1)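 Cells exposed to compound or 0.1% DMSO for 12 h at 37°C, then resuspended in PBS at 1×10^5 cells/mL. Stained with annexin V-FITC and PI for 20 min at room temperature in the dark, then analysed by flow cytometry. Quadrant percentages reported: lower right early apoptotic, upper right late apoptotic. n = 4, mean ± SD.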

MDA-MB-231 [2] = experiment: Induction of apoptosis in human MDA-MB-231 cells assessed as late apoptotic cells at 160 nM incubated for 12 hrs by annexin V-FITC/PI based flow cytometric analysis (reference value: 0.7%); assay type: functional; how it was run: as §1
[3] = target: T1, Glutaminase kidney isoform, mitochondrial (Homo sapiens, UniProt O94925); experiment: Inhibition of human GLS1
T1 sequence (O94925 whole entry): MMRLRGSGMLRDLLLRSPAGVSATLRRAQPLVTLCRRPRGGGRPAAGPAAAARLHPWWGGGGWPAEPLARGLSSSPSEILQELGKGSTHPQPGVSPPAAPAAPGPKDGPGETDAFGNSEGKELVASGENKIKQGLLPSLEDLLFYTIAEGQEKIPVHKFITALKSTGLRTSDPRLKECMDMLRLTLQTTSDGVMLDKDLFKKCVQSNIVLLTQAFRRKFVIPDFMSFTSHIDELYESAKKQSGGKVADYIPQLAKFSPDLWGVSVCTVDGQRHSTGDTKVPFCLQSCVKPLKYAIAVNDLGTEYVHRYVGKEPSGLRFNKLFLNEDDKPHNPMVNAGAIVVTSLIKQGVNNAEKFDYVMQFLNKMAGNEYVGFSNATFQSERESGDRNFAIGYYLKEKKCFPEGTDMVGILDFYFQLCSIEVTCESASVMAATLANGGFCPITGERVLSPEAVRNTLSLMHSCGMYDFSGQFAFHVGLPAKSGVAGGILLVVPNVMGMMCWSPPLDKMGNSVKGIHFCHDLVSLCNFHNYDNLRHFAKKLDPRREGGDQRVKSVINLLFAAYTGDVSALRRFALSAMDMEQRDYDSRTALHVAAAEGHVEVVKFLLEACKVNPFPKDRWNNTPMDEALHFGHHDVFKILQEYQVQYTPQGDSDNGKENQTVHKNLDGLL
How it was run: (§2)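 Human GLS1 hydrolase activity measured with a commercial GLS1 inhibitor screening kit, following the manufacturer's protocol. Single-point screening was run at 10 μM.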

MDA-MB-231 [4] = experiment: Antiproliferative activity against human MDA-MB-231 cells after 24 hrs by MTT assay relative to control; assay type: functional
How it was run: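 MDA-MB-231 cells kept in DMEM with 10% FBS at 37°C, 5% CO2. Seeded at 5×10^3 cells/well and left 24 h, then exposed to compounds at 0.078-10 µM for 24 h. 0.1% DMSO served as the vehicle control. MTT added for 4 h, formazan dissolved in DMSO, absorbance read at 570 nm. IC50 derived. Each run in triplicate, repeated at least three times.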

MDA-MB-231 [5] = experiment: Induction of apoptosis in human MDA-MB-231 cells assessed as early apoptotic cells at 640 nM incubated for 12 hrs by annexin V-FITC/PI based flow cytometric analysis (reference value: 1.2%); assay type: functional; how it was run: as §1
MDA-MB-231 [6] = experiment: Induction of apoptosis in human MDA-MB-231 cells assessed as viable cells at 160 nM incubated for 12 hrs by annexin V-FITC/PI based flow cytometric analysis (reference value: 98.1%); assay type: functional; conditions: read-out: Activity; how it was run: as §1
MDA-MB-231 [7] = experiment: Induction of apoptosis in human MDA-MB-231 cells assessed as increase in cleaved caspase-3 expression after 12 hrs by Western blotting analysis; assay type: functional, cell-based; conditions: dose 160-640 nM
How it was run: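 MDA-MB-231 cells exposed to graded concentrations or 0.1% DMSO; the methods state 24 h, the legend 12 h. Lysed in RIPA, 80 µg protein per lane on SDS-PAGE and transferred to PVDF. Probed overnight at 4°C for caspase-3, cleaved caspase-3, caspase-9 and cleaved caspase-9, with GAPDH as loading control. HRP secondaries, ECL detection, densitometry. n = 4.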

[8] = Toxicity in BALB/c nude mouse xenografted with human MDA-MB-231 cells assessed as spleen tissue damage at 25 to 50 mg/kg, ip administered every 3 days for 4 weeks; assay type: organism-based; conditions: in vivo, 672 h, dose 25-50 mg/kg
How it was run: (§3)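 Xenograft-bearing nude mice (MDA-MB-231, s.c. right flank, treated from about 100 mm³) received 25 or 50 mg/kg i.p. every three days for four weeks. At the end mice were euthanized, and visceral organs were fixed in 4% paraformaldehyde for histopathology.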

MDA-MB-231 [9] = experiment: Antitumor activity against human MDA-MB-231 cells xenografted in BALB/c nude mouse assessed as tumor growth inhibition at 25 to 50 mg/kg, ip administered every 3 days for 4 weeks; assay type: functional, organism-based; conditions: dose 25-50 mg/kg
How it was run: (§4)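 Nude mice given 3×10^6 MDA-MB-231 cells in 200 µL PBS, injected subcutaneously into the right flank. Once tumors reached about 100 mm³, mice were randomized into four groups. Dosing was 25 or 50 mg/kg i.p. every three days for four weeks. Tumor volume, tumor weight and body weight were followed. n = 6, mean ± SD.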

[10] = Toxicity in BALB/c nude mouse xenografted with human MDA-MB-231 cells assessed as effect on body weight at 25 to 50 mg/kg, ip administered every 3 days for 4 weeks; assay type: organism-based; conditions: in vivo, 672 h, dose 25-50 mg/kg; how it was run: as §4
[11] = Toxicity in BALB/c nude mouse xenografted with human MDA-MB-231 cells assessed as liver tissue damage at 25 to 50 mg/kg, ip administered every 3 days for 4 weeks; assay type: organism-based; conditions: in vivo, 672 h, dose 25-50 mg/kg; how it was run: as §3
[12] = target: T2, Glutaminase kidney isoform, mitochondrial (Homo sapiens) (UniProt O94925); experiment: Potency index, ratio of WA IC50 to compound IC50 for inhibition of human GLS1; how it was run: as §2
T2 sequence (whole entry): T1 sequence (O94925 whole entry)

[13] = Toxicity in BALB/c nude mouse xenografted with human MDA-MB-231 cells assessed as heart tissue damage at 25 to 50 mg/kg, ip administered every 3 days for 4 weeks; assay type: organism-based; conditions: in vivo, 672 h, dose 25-50 mg/kg; how it was run: as §3
MDA-MB-231 [14] = experiment: Induction of apoptosis in human MDA-MB-231 cells assessed as necrotic cells at 320 nM incubated for 12 hrs by annexin V-FITC/PI based flow cytometric analysis (reference value: 0.1%); assay type: functional; how it was run: as §1
MDA-MB-231 [15] = experiment: Antiproliferative activity against human MDA-MB-231 cells after 24 hrs by MTT assay; assay type: functional, cell-based
MDA-MB-231 [16] = experiment: Induction of apoptosis in human MDA-MB-231 cells assessed as early apoptotic cells at 320 nM incubated for 12 hrs by annexin V-FITC/PI based flow cytometric analysis (reference value: 1.2%); assay type: functional; how it was run: as §1
[17] = Toxicity in BALB/c nude mouse xenografted with human MDA-MB-231 cells assessed as lung tissue damage at 25 to 50 mg/kg, ip administered every 3 days for 4 weeks; assay type: organism-based; conditions: in vivo, 672 h, dose 25-50 mg/kg; how it was run: as §3
MDA-MB-231 [18] = experiment: Induction of apoptosis in human MDA-MB-231 cells assessed as necrotic cells at 160 nM incubated for 12 hrs by annexin V-FITC/PI based flow cytometric analysis (reference value: 0.1%); assay type: functional; how it was run: as §1
MDA-MB-231 [19] = experiment: Antitumor activity against human MDA-MB-231 cells xenografted in BALB/c nude mouse assessed as reduction in tumor weight at 25 to 50 mg/kg, ip administered every 3 days for 4 weeks; assay type: functional, organism-based; conditions: dose 25-50 mg/kg; how it was run: as §4

CC(=O)O[C@H]1C=C([C@H](C)[C@H]2CC(C)=C(C)C(=O)O2)[C@@]2(C)CC[C@H]3[C@@H](C[C@H]4O[C@]45[C@@H](OC(=O)CCCC(=O)Nc4ccc(N6CCOCC6)c(F)c4)C=CC(=O)[C@]35C)[C@@]12O
viability at 0.64 µM (MDA-MB-231 [1]): 59.7% | Activity (MDA-MB-231 [2]): 1% | IC50 [3]: 1080 nM | inhibition (INH) (MDA-MB-231 [4]): 95.2% | Activity (MDA-MB-231 [5]): 28.5% | viability at 0.16 µM (MDA-MB-231 [6]): 96.3% | Activity (MDA-MB-231 [7]): Dose-Dependent Effect | Activity [8]: Non-Toxic | Activity (MDA-MB-231 [9]): Active | Activity [10]: Non-Toxic | Activity [11]: Non-Toxic | Ratio IC50 [12]: 20 | Activity [13]: Non-Toxic | Activity (MDA-MB-231 [14]): 0.1% | Activity (MDA-MB-231 [15]): Dose-Dependent Effect | IC50 (MDA-MB-231 [15]; MDA-MB-231, 24 h): 320 nM | Activity (MDA-MB-231 [16]): 16.7% | Activity [17]: Non-Toxic | Activity (MDA-MB-231 [18]): 0.2% | Activity (MDA-MB-231 [19]): Active
